# Values joined by “and” are separate entries in the source; they are usually repeats but may differ in a detail not shown here. Equal values may be shown once.
# Tested on: Fibroblast
# Assay: Multiplex assay against human fibroblast
# Type: toxicity, cell-based
# Settings: number of replicates 2
# Procedure, shortened: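 At seeding, live cells were stained with Hoechst33342, BioTracker Green Microtubule Cytoskeleton Dye, MitoTracker Red and Annexin V Alexa Fluor 680. After compound addition they were imaged on a CQ1 microscope at 37°C and 5% CO2, and CellPathfinder machine-learning gating sorted them into Hoechst high-intensity objects or normal cells, with normal cells further split into healthy, pyknosed or fragmented nuclei and pyknosed cells into mitotic or apoptotic. Tubulin, mitochondrial-mass and membrane-permeability phenotypes are given as per cents of cells with healthy nuclei.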
# [1] = 12 h, 1 µM, compound concentration 1 uM
# [2] = 12 h, 10 µM, compound concentration 10 uM
# [3] = 24 h, 1 µM, compound concentration 1 uM
# [4] = 24 h, 10 µM, compound concentration 10 uM
# [5] = 48 h, 1 µM, compound concentration 1 uM
# [6] = 48 h, 10 µM, compound concentration 10 uM
smiles,measurement,setting,value
COc1ccc(-c2cc3c(C)nc(N)nc3n([C@H]3CC[C@H](OCCO)CC3)c2=O)cn1 [PF-04691502],Population Apoptotic (%),[1],34% and 55%
same,Population Fragmented Nuclei (%),[1],15% and 13%
same,Population Healthy Nuclei (%),[1],73% and 71%
same,Population Hoechst High Intensity Objects (%),[1],0%
same,Population Membrane Permeable-Phenotype (%),[1],3%
same,Population Mitochondria Different-Phenotype (%),[1],3% and 1%
same,Population Mitotic Cells (%),[1],65% and 45%
same,Population Normal (%),[1],100%
same,Population Pyknosed Nuclei (%),[1],10% and 15%
same,Population Tubulin-Different-Phenotype (%),[1],11% and 8%
same,Total Cell Count,[1],270 and 253
same,Population Apoptotic (%),[2],55% and 54%
same,Population Fragmented Nuclei (%),[2],29% and 27%
same,Population Healthy Nuclei (%),[2],51% and 60%
same,Population Hoechst High Intensity Objects (%),[2],1% and 0%
same,Population Membrane Permeable-Phenotype (%),[2],5% and 9%
same,Population Mitochondria Different-Phenotype (%),[2],3% and 1%
same,Population Mitotic Cells (%),[2],44% and 45%
same,Population Normal (%),[2],98% and 100%
same,Population Pyknosed Nuclei (%),[2],18% and 11%
same,Population Tubulin-Different-Phenotype (%),[2],26% and 18%
same,Total Cell Count,[2],185 and 202
same,Population Apoptotic (%),[3],62% and 58%
same,Population Fragmented Nuclei (%),[3],7% and 9%
same,Population Healthy Nuclei (%),[3],80% and 72%
same,Population Hoechst High Intensity Objects (%),[3],0%
same,Population Membrane Permeable-Phenotype (%),[3],4% and 2%
same,Population Mitochondria Different-Phenotype (%),[3],1%
same,Population Mitotic Cells (%),[3],37% and 41%
same,Population Normal (%),[3],99%
same,Population Pyknosed Nuclei (%),[3],12% and 17%
same,Population Tubulin-Different-Phenotype (%),[3],7% and 3%
same,Total Cell Count,[3],262 and 247
same,Population Apoptotic (%),[4],59% and 65%
same,Population Fragmented Nuclei (%),[4],20%
same,Population Healthy Nuclei (%),[4],60% and 66%
same,Population Hoechst High Intensity Objects (%),[4],0%
same,Population Membrane Permeable-Phenotype (%),[4],10% and 8%
same,Population Mitochondria Different-Phenotype (%),[4],0% and 1%
same,Population Mitotic Cells (%),[4],40% and 34%
same,Population Normal (%),[4],99% and 100%
same,Population Pyknosed Nuclei (%),[4],20% and 13%
same,Population Tubulin-Different-Phenotype (%),[4],27% and 23%
same,Total Cell Count,[4],161 and 176
same,Population Apoptotic (%),[5],60% and 59%
same,Population Fragmented Nuclei (%),[5],8% and 12%
same,Population Healthy Nuclei (%),[5],80% and 72%
same,Population Hoechst High Intensity Objects (%),[5],0%
same,Population Membrane Permeable-Phenotype (%),[5],5%
same,Population Mitochondria Different-Phenotype (%),[5],0%
same,Population Mitotic Cells (%),[5],39% and 40%
same,Population Normal (%),[5],100%
same,Population Pyknosed Nuclei (%),[5],10% and 15%
same,Population Tubulin-Different-Phenotype (%),[5],6% and 4%
same,Total Cell Count,[5],258 and 245
same,Population Apoptotic (%),[6],66%
same,Population Fragmented Nuclei (%),[6],12% and 22%
same,Population Healthy Nuclei (%),[6],59%
same,Population Hoechst High Intensity Objects (%),[6],0%
same,Population Membrane Permeable-Phenotype (%),[6],7% and 4%
same,Population Mitochondria Different-Phenotype (%),[6],1%
same,Population Mitotic Cells (%),[6],33%
same,Population Normal (%),[6],100%
same,Population Pyknosed Nuclei (%),[6],27% and 17%
same,Population Tubulin-Different-Phenotype (%),[6],32% and 19%
same,Total Cell Count,[6],140 and 170
COc1cc(C(=O)NC2CCN(C)CC2)ccc1Nc1ncc(C(F)(F)F)c(NCc2ccc(C)cc2N(C)S(C)(=O)=O)n1.O=CO.O=CO,Population Apoptotic (%),[1],44% and 53%
same,Population Fragmented Nuclei (%),[1],24% and 14%
same,Population Healthy Nuclei (%),[1],64% and 61%
same,Population Hoechst High Intensity Objects (%),[1],1% and 0%
same,Population Membrane Permeable-Phenotype (%),[1],8% and 11%
same,Population Mitochondria Different-Phenotype (%),[1],3% and 4%
same,Population Mitotic Cells (%),[1],55% and 46%
same,Population Normal (%),[1],98% and 100%
same,Population Pyknosed Nuclei (%),[1],10% and 24%
same,Population Tubulin-Different-Phenotype (%),[1],64% and 46%
same,Total Cell Count,[1],277 and 215
same,Population Apoptotic (%),[2],63% and 46%
same,Population Fragmented Nuclei (%),[2],6% and 16%
same,Population Healthy Nuclei (%),[2],27% and 55%
same,Population Hoechst High Intensity Objects (%),[2],0%
same,Population Membrane Permeable-Phenotype (%),[2],6% and 8%
same,Population Mitochondria Different-Phenotype (%),[2],15%
same,Population Mitotic Cells (%),[2],36% and 53%
same,Population Normal (%),[2],100% and 99%
same,Population Pyknosed Nuclei (%),[2],66% and 27%
same,Population Tubulin-Different-Phenotype (%),[2],67% and 69%
same,Total Cell Count,[2],168 and 259
same,Population Apoptotic (%),[3],63% and 64%
same,Population Fragmented Nuclei (%),[3],21% and 17%
same,Population Healthy Nuclei (%),[3],70% and 66%
same,Population Hoechst High Intensity Objects (%),[3],1% and 0%
same,Population Membrane Permeable-Phenotype (%),[3],4% and 6%
same,Population Mitochondria Different-Phenotype (%),[3],9% and 6%
same,Population Mitotic Cells (%),[3],36% and 35%
same,Population Normal (%),[3],98% and 100%
same,Population Pyknosed Nuclei (%),[3],8% and 16%
same,Population Tubulin-Different-Phenotype (%),[3],53% and 38%
same,Total Cell Count,[3],268 and 243
same,Population Apoptotic (%),[4],94% and 92%
same,Population Fragmented Nuclei (%),[4],5% and 12%
same,Population Healthy Nuclei (%),[4],9% and 16%
same,Population Hoechst High Intensity Objects (%),[4],0% and 1%
same,Population Mitochondria Different-Phenotype (%),[4],23% and 62%
same,Population Mitotic Cells (%),[4],5% and 7%
same,Population Normal (%),[4],99% and 98%
same,Population Pyknosed Nuclei (%),[4],85% and 70%
same,Population Tubulin-Different-Phenotype (%),[4],84% and 77%
same,Total Cell Count,[4],135 and 166
same,Population Apoptotic (%),[5],94% and 90%
same,Population Fragmented Nuclei (%),[5],27% and 25%
same,Population Healthy Nuclei (%),[5],66% and 65%
same,Population Hoechst High Intensity Objects (%),[5],0%
same,Population Membrane Permeable-Phenotype (%),[5],6% and 5%
same,Population Mitochondria Different-Phenotype (%),[5],5% and 2%
same,Population Mitotic Cells (%),[5],5% and 9%
same,Population Normal (%),[5],99%
same,Population Pyknosed Nuclei (%),[5],6% and 8%
same,Population Tubulin-Different-Phenotype (%),[5],43% and 20%
same,Total Cell Count,[5],267 and 253
same,Population Apoptotic (%),[6],97% and 96%
same,Population Fragmented Nuclei (%),[6],27% and 31%
same,Population Healthy Nuclei (%),[6],16% and 15%
same,Population Hoechst High Intensity Objects (%),[6],0%
same,Population Membrane Permeable-Phenotype (%),[6],31% and 30%
same,Population Mitochondria Different-Phenotype (%),[6],9% and 26%
same,Population Mitotic Cells (%),[6],2% and 3%
same,Population Normal (%),[6],100%
same,Population Pyknosed Nuclei (%),[6],56% and 53%
same,Population Tubulin-Different-Phenotype (%),[6],81% and 78%
same,Total Cell Count,[6],132 and 153

# Source: ChEMBL document CHEMBL5303300, “EUbOPEN Chemogenomics Library - Multiplex” (2023)
